Experiment [1] can be described thus: inhibitors of TNFa-induced NFkB p65 translocation, primary screen, imaging, HUVEC, MLSMR starter and 10KST1 sets (AID 438;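 active = inhibition above 20% together with a positive visual image hit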;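 also: compound added about 3h40 before a 20 min TNFalpha stimulation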;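 as to inhibition: signal is the nuclear over cytoplasmic p65 intensity ratio per well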). The conditions noted are these: HUVEC TNFa-induced p65 nuclear translocation; cell count: measured here: nuclei count (cytotoxicity indicator), at 2.08 µM; inhibition: at 2 µM, stronger effect = higher value, 0% TNFa-plus-vehicle, 100% no-TNFa wells.

A short description of experiment [2]: endothelial E-selectin expression blockers – imaging, HUVEC, immunofluorescence, MLSMR starter and 10KST1 sets, primary screen (AID 487;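 active = visually confirmed hit in the image check and inhibition above 20%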;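 as to inhibition: signal is fraction of cell area covered by stained E-selectin grains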;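 as to nuclei count: 100% = median nuclei count of all wells on the same plate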). The conditions noted are these: HUVEC TNFalpha-induced E-selectin immunofluorescence imaging, at 2 µM; inhibition: stronger effect = higher value; nuclei count: measured here: cell number, toxicity.
The nature of experiment [3]: Primary imaging screen for DUSP6 inhibitors that restore phospho-Erk in transfected HeLa cells, chemical complementation (AID 609;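 active = compounds giving at least 50% inhibition in the cell-based MKP-3 phosphatase rescue imaging test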;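 as to inhibition: phospho-Erk level distribution per well compared with pooled transfected vehicle control wells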). As to conditions: HeLa MKP-3 transfected, phospho-Erk imaging KS statistic, at 10 µM, cells stimulated with TPA for 15 min.
For experiment [4], the target named is Dual specificity protein phosphatase 6 (Homo sapiens) (UniProt Q16828). The description is as above. As to conditions: HeLa MKP-3 transfected, phospho-Erk imaging KS statistic; at 10 µM; stronger effect = higher value; cells stimulated with TPA for 15 min.
Sequence of Dual specificity protein phosphatase 6 (Homo sapiens) (Q16828 whole entry, looked up): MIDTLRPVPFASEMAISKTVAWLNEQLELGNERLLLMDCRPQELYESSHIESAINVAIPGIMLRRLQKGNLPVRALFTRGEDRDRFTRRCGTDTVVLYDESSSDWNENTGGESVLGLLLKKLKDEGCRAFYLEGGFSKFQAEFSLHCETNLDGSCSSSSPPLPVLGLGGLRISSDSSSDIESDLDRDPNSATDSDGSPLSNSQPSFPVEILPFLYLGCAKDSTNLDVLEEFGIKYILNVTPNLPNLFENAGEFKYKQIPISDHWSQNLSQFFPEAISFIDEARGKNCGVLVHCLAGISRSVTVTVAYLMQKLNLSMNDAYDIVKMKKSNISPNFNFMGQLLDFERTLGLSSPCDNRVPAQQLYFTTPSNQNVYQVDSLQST
For experiment [5], the target named is Voltage-gated potassium channel subunit beta-2 (Rattus norvegicus) (UniProt P62483). Put plainly: inhibitors of rat Kvbeta2 reductase activity – biochemical, NADPH fluorescence, primary screen (AID 622;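 active = fluorescence slope higher than the sample average by over 3 SD, cut at about -0.22 in these data, passing the limit was not always enough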;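 also: slope of raw intensity against log time taken from 70 to 1610 s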). As to conditions: recombinant KvBeta, 4-cyanobenzaldehyde reduction, at 10 µM, stronger effect = higher value.
Sequence of Voltage-gated potassium channel subunit beta-2 (Rattus norvegicus) (P62483 whole entry, looked up): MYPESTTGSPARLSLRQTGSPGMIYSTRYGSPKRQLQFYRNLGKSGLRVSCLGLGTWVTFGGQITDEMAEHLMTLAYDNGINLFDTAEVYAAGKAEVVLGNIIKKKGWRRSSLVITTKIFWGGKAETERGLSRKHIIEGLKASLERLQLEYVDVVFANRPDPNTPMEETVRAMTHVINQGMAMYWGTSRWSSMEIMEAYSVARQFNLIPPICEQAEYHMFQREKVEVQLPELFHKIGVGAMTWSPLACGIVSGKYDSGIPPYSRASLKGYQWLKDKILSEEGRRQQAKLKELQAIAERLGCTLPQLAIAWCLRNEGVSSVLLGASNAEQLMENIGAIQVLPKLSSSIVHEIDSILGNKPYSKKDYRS
The target is the same in experiment [6]. Put plainly: enhancers of rat Kvbeta2 NADPH turnover – biochemical, NADPH fluorescence, primary screen (AID 623).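 Also: fluorescence intensity change per second fitted from 20 to 320 s.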 As to conditions: Recombinant KvBeta, NADPH fluorescence decrease slope, 10 min; at 10 µM; stronger effect = lower value.
The target of experiment [7] is Alpha-2C adrenergic receptor (Homo sapiens) (UniProt P18825). Put plainly: compounds altering alpha2C-coupled GIRK flux – cell-based, HEK293 alpha2C/GIRK1/2, thallium flux, primary screen (AID 624;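 active = fluorescence slope after compound addition differing from the mean of all screened samples at 99.7% confidence, in either direction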;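 also: slope of fluorescence ratio to pre-addition baseline per second over 15 to 24 s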). The conditions noted are these: thallium flux BTC fluorescence, at 10 µM, actives lie on both sides.
Sequence of Alpha-2C adrenergic receptor (Homo sapiens) (P18825 whole entry, looked up): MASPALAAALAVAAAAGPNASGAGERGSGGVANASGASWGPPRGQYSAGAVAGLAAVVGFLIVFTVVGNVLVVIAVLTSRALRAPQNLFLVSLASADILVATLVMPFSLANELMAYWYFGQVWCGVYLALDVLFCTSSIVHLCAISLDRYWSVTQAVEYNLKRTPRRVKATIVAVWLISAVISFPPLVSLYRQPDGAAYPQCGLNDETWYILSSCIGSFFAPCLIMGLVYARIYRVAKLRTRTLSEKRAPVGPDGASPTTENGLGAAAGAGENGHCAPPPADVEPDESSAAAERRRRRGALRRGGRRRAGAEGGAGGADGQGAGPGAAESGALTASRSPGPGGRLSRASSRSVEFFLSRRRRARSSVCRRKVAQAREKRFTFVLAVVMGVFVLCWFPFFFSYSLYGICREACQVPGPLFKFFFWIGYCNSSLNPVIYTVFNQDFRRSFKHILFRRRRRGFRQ
Experiment [8] can be described thus: inhibitors of larval lipid processing in zebrafish, primary screen, whole organism, PED6 fluorescence, gall bladder and intestine (AID 686;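 active = a full or partial loss of lipid-probe fluorescence in the fish gall bladder, intestine or both, judged by eye; inactive = no fluorescence loss, or compound toxic to the fish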;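 also: larvae 5 to 7 days old with five fish per well; signal comes from phospholipase A2 cleavage of quenched PED6 carried via bile; overnight exposure to compound and PED6 before scoring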). The conditions noted are these: Zebrafish larvae PED6 lipid processing, fluorescence scoring; screened at 20 µM (by protocol). In outline:
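System: live zebrafish larvae aged 5-7 days, whole organism; measure: graded gall bladder and intestinal fluorescence inhibition per well; incubation: overnight exposure; reagent: ingested quenched lipid PED6 at 100 nM; signal: By-eye fluorescence microscopy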

Experiment [9] in a line: loss of swimming-algae plug formation – whole organism, Chlamydomonas reinhardtii, WT vs cilia-less mutant, absorbance, 96-well, primary screen (AID 463189;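 active = inhibition at or above 50% relative to wild type and mutant plate controls; inactive = inhibition below 50%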;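 also: 0% = wild type cc124 cells in DMSO and 100% = ciliumless bld1 mutant cells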). As to conditions: Chlamydomonas reinhardtii gravitaxis, OD600 absorbance, 2 days; at 10 µM; stronger effect = higher value.
Setting [10] is: measured here: cell density z-score.
Where [11] appears, read: measured here: nuclear c-Myc green intensity z-score.
[12] abbreviates: measured here: nuclear pErk red intensity z-score, stronger effect = higher value.

What is called inhibition is the change of the read-out against control, counted positive when it falls.

The source made the active and inactive calls.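 The calls were made as follows, unless noted: active = NADPH fluorescence slope more negative than the mean of all samples by about 3 SD, 99.7% confidence; inactive = the rest.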

With `COc1ccc2[nH]c3c(N4CCN(Cc5ccc6c(c5)OCO6)CC4)ncnc3c2c1`, the cell count in experiment [1] is 428. The inhibition is -0.7% (inactive) in [1], -50.8% (inactive) in [2], 0.671% (inactive) in experiment [4] and 141% (active) in experiment [9]. Further, the nuclei count in experiment [2] came out at 137%. The z-score in experiment [3] (setting [10]) is 0.867; in [3] (setting [11]) it was -0.34; in experiment [3] (setting [12]), 0.0587. Also, the fluorescence slope in [5] was -0.302 (inactive). In addition, the NADPH fluorescence slope in experiment [6] was 2.3e-06 (inactive). Besides, the slope in [7] is 0.00419 (inactive). In addition, the outcome in experiment [8] was inactive.

As for `Cn1c(=O)cc(NCc2ccccc2)[nH]c1=O`, the cell count in [1] stood at 451. Besides, the inhibition was -5.5% (inactive) in experiment [1], -114% (inactive) in [2], -0.624% (inactive) in experiment [4] and -4.62% (inactive) in [9]. In addition, the nuclei count in [2] is 164%. In addition, the results for the z-score in experiment [3] (setting [10]), in experiment [3] (setting [11]) and in experiment [3] (setting [12]) were 1.39, -0.42 and -0.956, respectively. Moreover, the fluorescence slope in experiment [5] was -0.333 (inactive). Besides, the NADPH fluorescence slope in experiment [6] was 5.7e-06 (inactive). Further, the slope in experiment [7] was 0.00621 (inactive). Moreover, in experiment [8], the call was inactive.

Take `N#CC1=C(C=Nc2ccccc2O)CCC1`: the cell count in [1] turned out to be 643. Besides, the inhibition was -12.1% (inactive) in experiment [1], -13.8% (inactive) in experiment [2], -8.95% (inactive) in experiment [4] and 11.8% (inactive) in [9]. In addition, in [2], the nuclei count was 163%. Also, the z-score is -1.7 in experiment [3] (setting [10]), -0.376 in [3] (setting [11]) and 2.01 in [3] (setting [12]). For the same compound, the fluorescence slope in [5] was -0.416 (inactive). Moreover, in experiment [6], the NADPH fluorescence slope is -6.1e-05 (inactive). The slope in experiment [7] was 0.00456 (inactive). Moreover, the outcome in experiment [8] was inactive.

For the compound `CCCCCCn1c(C(C)O)nc2ccccc21` (centres undefined), the cell count in [1] turned out to be 528. Moreover, the inhibition was -16.2% (inactive) in [1], -111% (inactive) in [2], 11.9% (inactive) in experiment [4] and 28% (inactive) in experiment [9]. Moreover, in experiment [2], the nuclei count amounted to 156%. Also, the z-score was 1.01 in [3] (setting [10]), -0.165 in [3] (setting [11]) and -1.61 in [3] (setting [12]). Further, the fluorescence slope in experiment [5] was -0.5 (inactive). Further, the NADPH fluorescence slope in experiment [6] was -5.9e-05 (inactive). For the same compound, the slope in [7] is 0.0045 (inactive). For the same compound, the outcome in [8] is “inactive; toxic”.

In the case of `COC(=O)c1ccccc1NC=C1C(=O)OC2(CCCCC2)OC1=O`, in experiment [1], the cell count is 343. Also, the inhibition was -9% (inactive) in experiment [1], 27.4% (inactive) in experiment [2], 1.42% (inactive) in experiment [4] and 46.5% (inactive) in [9]. Besides, the nuclei count in experiment [2] was determined as 86.4%. Also, the z-score in experiment [3] (setting [10]) is -1.26; in experiment [3] (setting [11]) it was -1.2; in experiment [3] (setting [12]) it was -0.313. The fluorescence slope in experiment [5] was -0.443 (inactive). The NADPH fluorescence slope in [6] was -1.9e-05 (inactive). Further, the slope in experiment [7] was 0.00691 (inactive). Also, the compound was called inactive in [8].

For `c1csc(-c2nn3c(C4CCCCC4)nnc3s2)c1`, in experiment [1], the cell count was found to be 623. Further, the inhibition was -8.5% (inactive) in experiment [1], -52.2% (inactive) in [2], -15% (inactive) in experiment [4] and 13.7% (inactive) in [9]. Further, in [2], the nuclei count amounted to 155%. Further, the z-score in experiment [3] (setting [10]) is -1.83; in experiment [3] (setting [11]), -0.584; in experiment [3] (setting [12]) it was 2.62. Moreover, the fluorescence slope in experiment [5] was -0.426 (inactive). The NADPH fluorescence slope in [6] is -0.00015 (inactive). Moreover, in experiment [7], the slope is 0.00407 (inactive). Besides, in experiment [8], the outcome was inactive.

Turning to `CCc1c(C)c(C#N)c2nc3ccccc3n2c1-n1nc(C)cc1C`, the cell count in [1] was found to be 609. For the same compound, the inhibition in experiment [1] was -2.3% (inactive); in experiment [2], -51.2% (inactive); in [4], 7.93% (inactive); in [9], -13.6% (inactive). The compound also came in with a nuclei count in experiment [2] of 140%. The z-score in experiment [3] (setting [10]) was -0.4; in experiment [3] (setting [11]), 1.4; in experiment [3] (setting [12]), -0.335. Further, the fluorescence slope in [5] is -0.352 (inactive). Besides, the NADPH fluorescence slope in experiment [6] is -7.9e-05 (inactive). In addition, the slope in experiment [7] was 0.00552 (inactive). Also, the result in experiment [8] was inactive.

As to `CC1(C(=O)O)CCC(C(=O)NC2CCCCCC2)C1(C)C` (centres undefined), the cell count in [1] was 542. Further, the inhibition was -9.8% (inactive) in experiment [1], -131% (inactive) in [2], 28.6% (inactive) in [4] and 28.8% (inactive) in [9]. Also, the nuclei count in experiment [2] was 196%. The z-score is 1.72 in [3] (setting [10]), -0.55 in experiment [3] (setting [11]) and -1.37 in experiment [3] (setting [12]). In [5], the fluorescence slope is -0.513 (inactive). For the same compound, in experiment [6], the NADPH fluorescence slope is -0.000107 (inactive). The slope in experiment [7] is 0.00621 (inactive). The compound was classed as inactive in experiment [8].

For `CCCCOC(=O)C(C)c1c(C)[nH]c(=S)[nH]c1=O` (centres undefined), the cell count in experiment [1] was determined as 479. Further, the inhibition in experiment [1] was -1.2% (inactive); in experiment [2] it was -142% (inactive); in [4], -3.5% (inactive); in experiment [9], 11.1% (inactive). Moreover, the nuclei count in experiment [2] worked out at 138%. The z-score is 0.126 in experiment [3] (setting [10]), 0.523 in [3] (setting [11]) and -0.0829 in [3] (setting [12]). Further, the fluorescence slope in [5] was -0.505 (inactive). Further, the NADPH fluorescence slope in experiment [6] was -3.9e-05 (inactive). For the same compound, the slope in experiment [7] was 0.00553 (inactive). In addition, the call in experiment [8] was inactive.

Turning to `CCN1CCCC1Cn1cnc2c([nH]c3ccc(C)cc32)c1=O` (centres undefined), in [1], the cell count came out at 319. For the same compound, the inhibition in experiment [1] was -6.8% (inactive); in experiment [2], 13.2% (inactive); in experiment [4], 9.42% (inactive); in experiment [9], 128% (active). For the same compound, in experiment [2], the nuclei count turned out to be 160%. For the same compound, the z-score was -0.0977 in experiment [3] (setting [10]), 0.977 in experiment [3] (setting [11]) and 0.149 in experiment [3] (setting [12]). Further, the fluorescence slope in experiment [5] was -0.357 (inactive). Also, in experiment [6], the NADPH fluorescence slope was -0.000123 (inactive). Moreover, the slope in [7] is 0.00693 (inactive). Also, in experiment [8], the result was inactive.

As to `O=C(NCc1ccccc1)c1ccc(=O)[nH]n1`, the cell count in experiment [1] stood at 328. The inhibition in [1] is -0.3% (inactive); in experiment [2] it was -132% (inactive); in [4], 11.3% (inactive); in [9], -6.14% (inactive). The same compound displayed a nuclei count in [2] of 98.8%. Besides, the figures for the z-score in experiment [3] (setting [10]), in [3] (setting [11]) and in experiment [3] (setting [12]) were -0.814, 0.951 and -1.98, respectively. Also, the fluorescence slope in experiment [5] is -0.456 (inactive). In experiment [6], the NADPH fluorescence slope was -0.00047 (inactive). Also, the slope in [7] is 0.00499 (inactive). Besides, in experiment [8], the outcome is “inactive; toxic”.

In the case of `CCOC(=O)c1c(C)n(C)c2ccc(OC)c(NC(=O)CN3CCCCC3)c12`, the cell count in [1] stood at 343. Further, the inhibition was -2.7% (inactive) in [1], -15% (inactive) in experiment [2], -6.59% (inactive) in experiment [4] and -10.1% (inactive) in experiment [9]. The compound also showed a nuclei count in experiment [2] of 132%. Besides, the figures for the z-score in [3] (setting [10]), in experiment [3] (setting [11]) and in experiment [3] (setting [12]) were -1.53, -1.22 and 2.07, respectively. For the same compound, in [5], the fluorescence slope is -0.46 (inactive). The NADPH fluorescence slope in [6] is -0.000136 (inactive). Besides, the slope in [7] is 0.00641 (inactive). Further, the result in experiment [8] was inactive.

With `CCOC(=O)c1ccc(N2CC(O)=C(c3nc4ccccc4c(=O)[nH]3)C2=N)cc1`, in experiment [1], the cell count worked out at 623. For the same compound, the inhibition was -11.3% (inactive) in experiment [1], 45.3% (inactive) in experiment [2], -13.3% (inactive) in experiment [4] and 2.42% (inactive) in [9]. This compound also had a nuclei count in [2] of 186%. The z-score in experiment [3] (setting [10]) was -1.54; in [3] (setting [11]), 0.558; in experiment [3] (setting [12]), 1.53. Further, the fluorescence slope in [5] is -0.208 (inactive). Moreover, the NADPH fluorescence slope in [6] is -1.8e-05 (inactive). In addition, the slope in experiment [7] is 0.00503 (inactive). Also, the call in experiment [8] was inactive.

Values taken from PubChem BioAssay.
